Assay outcomes: PubChem BioAssay, Johns Hopkins Ion Channel Center
Most compounds without a hit are left out; they make up all but 2.9% or so of the library.
TRPC4 PAM: positive allosteric modulators of TRPC4, primary screen, cell-based, mouse TRPC4beta, HEK293 mu-opioid, Fluo-4 calcium; Short transient receptor potential channel 4 (Mus musculus), Q9QUQ5; DAMGO EC20, Fluo-4 Ca2+ flux; stronger effect = higher value; B-score at 10 µM; 0.42% of 310,000 active;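 active = B-score of calcium response area above 5 SD of library B-scores, with initial fluorescence ratio within 5 SD of library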
Target sequence (Q9QUQ5 whole entry, looked up): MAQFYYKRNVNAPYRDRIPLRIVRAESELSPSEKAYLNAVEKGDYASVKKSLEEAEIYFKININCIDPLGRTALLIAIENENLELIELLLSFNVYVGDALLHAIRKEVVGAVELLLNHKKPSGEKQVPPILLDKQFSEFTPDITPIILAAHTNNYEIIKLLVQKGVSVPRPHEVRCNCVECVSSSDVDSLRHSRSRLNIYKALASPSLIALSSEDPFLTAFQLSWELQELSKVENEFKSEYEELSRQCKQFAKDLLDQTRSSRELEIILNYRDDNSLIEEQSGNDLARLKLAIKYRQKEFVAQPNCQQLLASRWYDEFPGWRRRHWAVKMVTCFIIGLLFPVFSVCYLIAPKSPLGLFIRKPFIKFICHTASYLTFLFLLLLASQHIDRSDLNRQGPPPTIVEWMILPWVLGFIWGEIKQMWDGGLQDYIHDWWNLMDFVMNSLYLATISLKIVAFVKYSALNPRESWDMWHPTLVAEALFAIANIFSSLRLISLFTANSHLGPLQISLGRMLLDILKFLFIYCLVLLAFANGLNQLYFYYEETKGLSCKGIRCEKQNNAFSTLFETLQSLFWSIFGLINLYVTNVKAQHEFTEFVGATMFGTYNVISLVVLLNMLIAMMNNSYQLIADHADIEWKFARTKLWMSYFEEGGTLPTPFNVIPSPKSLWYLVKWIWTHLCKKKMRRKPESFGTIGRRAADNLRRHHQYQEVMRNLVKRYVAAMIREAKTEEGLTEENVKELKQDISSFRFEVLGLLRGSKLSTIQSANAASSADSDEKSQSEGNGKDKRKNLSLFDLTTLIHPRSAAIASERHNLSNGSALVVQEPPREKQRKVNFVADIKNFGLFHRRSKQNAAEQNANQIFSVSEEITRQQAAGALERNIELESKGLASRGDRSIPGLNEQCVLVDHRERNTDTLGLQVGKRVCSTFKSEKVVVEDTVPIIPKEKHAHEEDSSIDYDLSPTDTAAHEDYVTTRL
TRPC4 act: activators of mouse TRPC4 channel, primary screen, Fluo4 calcium, HEK293 TRPC4beta/mu-opioid cells; Short transient receptor potential channel 4 (Mus musculus), Q9QUQ5; 0.49% of 310,000 active; Fluo4 calcium fluorescence; stronger effect = higher value; AID 2237, 2010; B-score at 10 µM;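 active = B-score above 5 SD of library B-scores, and initial fluorescence ratio not above library mean plus 5 SD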;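 note: positive B-score marks a calcium rise read as TRPC4 activation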
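Incubation: 45 min room-temperature Fluo4 loading, 110 s read / System: HEK293 cells stably co-expressing mouse TRPC4beta and mu-opioid receptor / Signal: Fluo4 fluorescence, kinetic / Control set: buffer (low) and maximal DAMGO (high) / Measure: integrated baseline-normalised fluorescence ratio, converted to per-well B score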
Kir21 inh: inhibitors of mouse Kir2.1 inward-rectifier potassium channel | Inward rectifier potassium channel 2 (Mus musculus), P35561 | HEK293-Kir2.1, FluxOR thallium flux fluorescence; stronger effect = lower value | B-score at 10 µM | 0.85% of 310,000 active | AID 1672, 2009;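 active = fluorescence ratio B-score at or below minus 3 SD of library scores, with starting-brightness B-score within 2 SD, cut at about -4.2 in these data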;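 note: channel flux triggered by added potassium and thallium sulfate stimulus; B-score of peak minus minimum fluorescence over baseline after thallium stimulus; more negative B-score means stronger Kir2.1 block with less thallium influx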
TRPC4 inh: inhibitors of mouse TRPC4 channel, primary screen, Fluo4 calcium, HEK293 TRPC4beta/mu-opioid cells; 0.39% of 300,000 active; DAMGO-evoked Fluo4 calcium flux; stronger effect = lower value; AID 2247, 2010; Short transient receptor potential channel 4 (Mus musculus), Q9QUQ5; B-score at 10 µM;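 active = B-score over 3 SD under the library average, no early fluorescence shift, positive overall ratio signal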
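Assay system: HEK293 cells with stable TRPC4beta plus mu-opioid receptor expression; Probe or stimulus: DAMGO in two steps, submaximal then maximal; Dosing: single-point compound dosing; Measured by: Fluo4 calcium-dye fluorescence, kinetic read; Read-out basis: B score from integrated Fluo4 fluorescence ratio.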
TRPC6 activator: mouse TRPC6 channel activators, primary screen, cell-based, HEK293, membrane potential dye; Short transient receptor potential channel 6 (Mus musculus), Q61143; HEK293-TRPC6 membrane potential dye fluorescence; stronger effect = higher value; B-score at 10 µM; 0.13% of 310,000 active;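 active = B-score of the integrated fluorescence ratio above library mean plus 3 SD, and starting fluorescence ratio within library mean plus 5 SD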;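 note: higher score means more depolarization so channel activation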
TRPC6 inhibitor: mouse TRPC6 channel inhibitors, primary screen, cell-based, HEK293, membrane potential dye. ACh-evoked depolarization; stronger effect = lower value. B-score at 10 µM. 1.1% of 310,000 active;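 active = B-score under library mean minus 3 SD, initial fluorescence not abnormally high, positive integrated signal ratio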;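 note: B-score derived from integrated fluorescence ratio over the kinetic read; more negative B-score means stronger inhibition of depolarization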
HEK293 MPD ctr: parental HEK293 membrane potential modulation, confirmation, counter-screen for TRPC6 modulator project, cell-based. shares compounds with TRPC6 inhibitor. membrane potential dye fluorescence. membrane potential signal change, % at 10 µM. 51% of 2,400 active. AID 488924, 2010;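 active = membrane potential signal moves up or down beyond 5 SD from buffer-only wells, on both duplicate plates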
HEK293 MPD ctr 2: parental HEK293 nonspecific activity of TRPC6 modulators, second screen; shares compounds with TRPC6 inhibitor; AID 488926; 14% of 2,400 active; membrane potential dye fluorescence; after compound, maximal acetylcholine stimulation; inhibition, % at 10 µM;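 active = membrane potential signal drops by more than 5 SD from the mean control signal, in both duplicate plates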
TRPC4 ctr mod: TRPC4 modulation by TRPC6 hit compounds, confirmation, selectivity assay for TRPC6 modulator project, cell-based, HEK293 TRPC4/mu-opioid, membrane potential dye, mouse; shares compounds with TRPC6 inhibitor; membrane potential fluorescence; percent change from control (negative = decrease, positive = increase), % at 10 µM; 69% of 2,400 active; AID 488927, 2010;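 active = membrane potential signal moved up or down beyond 5 SD of buffer control wells, in both duplicate plates, actives on both sides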
TRPC4 ctr inh 2: second selectivity test of TRPC6 modulators against mouse TRPC4; shares compounds with TRPC6 inhibitor; HEK293 TRPC4/mu-opioid, membrane potential dye fluorescence; stimulated with maximal-effect DAMGO; inhibition, % at 10 µM; 55% of 2,400 active; AID 488928;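 active = drop in membrane potential signal beyond 5 SD of the control wells in both duplicate plates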;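 note: TRPC4 counter screen for TRPC6 hits run under conditions tuned for TRPC6 not TRPC4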
TRPC6 block conf: mouse TRPC6 channel inhibitors, confirmation, HEK293 cells, membrane potential dye, duplicate; 43% of 3,300 active; shares compounds with TRPC6 inhibitor; ACh-evoked depolarization; inhibition, % at 10 µM;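 active = fluorescence ratio falls more than 5 SD below the full-stimulation control mean, in both duplicate runs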;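 note: integrated fluorescence ratio of peak minus minimum over baseline after agonist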
TRPC6 act conf: mouse TRPC6 channel activators, confirmation, HEK293 cells, membrane potential dye, duplicate. HEK293-TRPC6 membrane potential dye fluorescence, FDSS. 11% of 2,800 active. activation, % at 10 µM. shares compounds with TRPC6 inhibitor;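 active = ratio signal rise beyond 5 SD above unstimulated control wells' mean, seen in both duplicate runs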
Each line names hits and unclear results; the compound was inactive in the other large screens (follow-up assays come after a bar, where shown).

COc1ccc(C(=O)N2CCNC(=O)C2CC(=O)Nc2cc(Cl)ccc2OC)cc1 (stereo not drawn)	none
COc1ccc(Sc2nc(-c3ccccn3)ncc2OC)cc1	TRPC6 inhibitor -6.1 | HEK293 MPD ctr -99.0% | HEK293 MPD ctr 2 inactive | TRPC4 ctr mod -15.0% | TRPC4 ctr inh 2 inactive | TRPC6 block conf inactive | TRPC6 act conf inactive
C=CCc1cc(C)ccc1OCCn1ccnc1	none
CC(C)[C@H](Nc1nc(-c2ccccc2)nc2c1oc1ccccc12)C(=O)O	none
O=C(c1ccccc1)N1CCCC(c2ccc(Cl)cc2)=N1	none
CCC1CCCCN1C(=O)c1sc2nc(C)nc(N(CC)CC)c2c1C (stereo not drawn)	none
Cc1cccn2c(=O)c3cc(C#N)c(=N)n(CCCN4CCOCC4)c3nc12	TRPC6 inhibitor -8.6 | HEK293 MPD ctr -84% | HEK293 MPD ctr 2 118% | TRPC4 ctr mod -26% | TRPC4 ctr inh 2 68% | TRPC6 block conf 57% | TRPC6 act conf inactive
Oc1ccc(Nc2ccnc3cc(Cl)ccc23)cc1	none
